# Assays:
# Format in all cases: functional, cell-based
# [1] = target: T1, Kappa-type opioid receptor (Homo sapiens, UniProt P41145); experiment: Agonist activity at human kappa-type opioid receptor expressed in CHO-K1 cells assessed as inhibition of forskolin-induced cAMP accumulation after 30 mins by luminescence-based assay
# Method in brief: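 CHO-K1 cells stably expressing human κ-opioid receptor, tested in a HitHunter cAMP assay for inhibition of forskolin-induced cAMP accumulation, run per the manufacturer's directions. Compounds were tested up to 50 μM. Emax is expressed relative to salvinorin A, set at 100%. EC50 and Emax are given as means ± SEM of at least 2 independent experiments, each run in triplicate.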
# [2] = target: T1, Kappa-type opioid receptor; experiment: Agonist activity at human kappa-type opioid receptor expressed in CHO-K1 cells assessed as inhibition of forskolin-induced cAMP accumulation after 30 mins by luminescence-based assay relative to columbin
# [3] = target: T1, Kappa-type opioid receptor; experiment: Agonist activity at human kappa-type opioid receptor expressed in CHO-K1 cells assessed as inhibition of forskolin-induced cAMP accumulation up to 50 uM after 30 mins by luminescence-based assay
# Method in brief: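 CHO-K1 cells stably expressing human κ-opioid receptor; HitHunter cAMP assay, run per the kit directions, measuring inhibition of forskolin-induced cAMP accumulation. Compounds tested up to 50 μM. Reference agonist sets E_max = 100%. EC₅₀ and E_max given as means ± standard error of the mean from n ≥ 2 independent experiments, each in triplicate.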
# T1 sequence (P41145 whole entry): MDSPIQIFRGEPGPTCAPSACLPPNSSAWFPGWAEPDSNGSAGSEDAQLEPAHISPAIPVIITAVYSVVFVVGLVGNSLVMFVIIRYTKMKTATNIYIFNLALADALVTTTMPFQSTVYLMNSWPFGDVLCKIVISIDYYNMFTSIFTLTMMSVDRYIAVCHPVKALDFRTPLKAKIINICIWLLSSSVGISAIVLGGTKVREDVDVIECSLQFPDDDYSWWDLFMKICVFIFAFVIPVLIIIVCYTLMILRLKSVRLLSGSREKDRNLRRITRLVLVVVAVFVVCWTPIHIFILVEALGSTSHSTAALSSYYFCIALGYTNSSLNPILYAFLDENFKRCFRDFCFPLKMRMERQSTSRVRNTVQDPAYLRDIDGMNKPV
structure (smiles),measurement,setting,value
C[C@@]12C[C@H](c3ccoc3)OC(=O)[C@@H]1CC[C@]1(C)[C@H]2[C@@H]2OC(=O)[C@@]1(O)[C@H](O)[C@@H]2O,EC50,[1],16 µM
same,Emax,[1],100%
same,fold change (FC),[2],> 3.1
C[C@@]12C[C@H](c3ccoc3)OC(=O)[C@@H]1CC[C@]1(C)[C@H]2[C@H]2C=C[C@]1(OC(=O)/C=C/c1ccccc1)C(=O)O2,EC50,[1],6 µM
same,Emax,[1],100%
same,fold change (FC),[2],> 8.3
COCO[C@@]12C=C[C@@H](OC1=O)[C@H]1[C@]3(C)C[C@H](c4ccoc4)OC(=O)[C@@H]3CC[C@]12C,EC50,[1],12 µM
same,Emax,[1],100%
same,fold change (FC),[2],> 4.2
C[C@@]12C[C@H](c3ccoc3Br)OC(=O)[C@@H]1CC[C@]1(C)[C@H]2[C@H]2C=C[C@]1(O)C(=O)O2,EC50,[1],> 50 µM
same,Emax,[3],0%
CC(=O)O[C@@H]1[C@H]2OC(=O)[C@@](O)([C@@H]1OC(C)=O)[C@]1(C)CC[C@H]3C(=O)O[C@@H](c4ccoc4)C[C@@]3(C)[C@H]21,EC50,[1],> 50 µM
same,Emax,[3],0%
C[C@@]12C[C@H](c3ccoc3)OC(=O)[C@@H]1CC[C@]1(C)[C@H]2[C@H]2CC[C@]1(O)C(=O)O2,EC50,[1],2 µM
same,Emax,[1],100%
same,fold change (FC),[2],> 25
C[C@@]12C[C@H](c3ccoc3Br)OC(=O)[C@@H]1CC[C@]1(C)[C@H]2[C@@H]2OC(=O)[C@@]1(O)[C@@H](Br)[C@@H]2Br,EC50,[1],> 50 µM
same,Emax,[3],0%
C[C@@]12C[C@H](c3ccoc3)OC(=O)[C@@H]1CC[C@]1(C)[C@H]2[C@H]2C=C[C@]1(O)C(=O)O2,EC50,[1],> 50 µM
same,Emax,[3],0%
CC(=O)O[C@@]12C=C[C@@H](OC1=O)[C@H]1[C@]3(C)C[C@H](c4ccoc4)OC(=O)[C@@H]3CC[C@]12C,EC50,[1],8 µM
same,Emax,[1],100%
same,fold change (FC),[2],> 6.3
